Reference: ChEMBL document CHEMBL1131420 (J Med Chem, 1998)

Columns and labels:
[1] = molecular target: T1, Sodium-dependent dopamine transporter (Rattus norvegicus, UniProt P23977); assay: Inhibitory activity determined for [3H]DA (Dopamine transporter) uptake by striated synaptosomes; type: subcellular, Brain
[2] = molecular target: T1, Sodium-dependent dopamine transporter; assay: (§1) Inhibitory activity on dopamine transporters of rat striated membranes using [3H]- mazindol.
Procedure, shortened: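 Striatal membrane homogenate was added to tubes holding drug and about 4 nM [3H]mazindol in Krebs-Ringer-HEPES (pH 7.4). Incubation was 1 h at 4 °C, followed by filtration.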

[3] = molecular target: T1, Sodium-dependent dopamine transporter; assay: Binding affinity of compound on dopamine transporters of rat striated membranes using [3H]- mazindol.; type: cell membranes, Membrane
Procedure, shortened: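 Striatal membrane homogenate was added to tubes holding drug and about 4 nM [3H]mazindol in Krebs-Ringer-HEPES (pH 7.4). Incubation was 1 h at 4 °C, followed by filtration. […] Values are the mean of 2–3 experiments.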

[4] = molecular target: T2, Sodium-dependent serotonin transporter (Rattus norvegicus, UniProt P31652); assay: Binding affinity for Serotonin transporter was determined by [3H]5-HT (serotonin) uptake by striated synaptosomes; type: subcellular, Brain
T2 sequence (P31652 whole entry): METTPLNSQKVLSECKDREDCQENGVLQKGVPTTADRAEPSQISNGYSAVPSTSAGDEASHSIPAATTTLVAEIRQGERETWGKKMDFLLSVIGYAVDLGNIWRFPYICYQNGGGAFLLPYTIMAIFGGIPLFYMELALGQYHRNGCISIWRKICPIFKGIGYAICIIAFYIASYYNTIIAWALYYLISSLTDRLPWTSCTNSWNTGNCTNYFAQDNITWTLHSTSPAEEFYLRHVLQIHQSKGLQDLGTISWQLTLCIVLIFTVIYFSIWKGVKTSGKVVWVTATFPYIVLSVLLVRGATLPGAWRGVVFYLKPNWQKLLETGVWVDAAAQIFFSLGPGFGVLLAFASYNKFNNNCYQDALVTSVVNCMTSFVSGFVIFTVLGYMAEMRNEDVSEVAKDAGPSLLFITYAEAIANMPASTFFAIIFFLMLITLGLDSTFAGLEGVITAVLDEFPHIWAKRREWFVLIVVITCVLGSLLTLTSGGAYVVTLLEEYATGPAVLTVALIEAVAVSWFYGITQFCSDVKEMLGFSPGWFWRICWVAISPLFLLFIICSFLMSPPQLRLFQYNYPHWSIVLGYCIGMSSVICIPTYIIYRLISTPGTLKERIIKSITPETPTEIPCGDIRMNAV

[5] = molecular target: T2, Sodium-dependent serotonin transporter; assay: Inhibitory activity against Serotonin transporter was determined for [3H]5-HT (serotonin) uptake by striated synaptosomes; type: subcellular, Brain
[6] = molecular target: Monoamine transporters; serotonin & dopamine (Rattus norvegicus) (UniProt P31652+P23977); assay: Ratio of Ki value for 5-HT to that of DA.; type: protein assay
Monoamine transporters; serotonin & dopamine (Rattus norvegicus), sequence (P23977 whole entry, looked up): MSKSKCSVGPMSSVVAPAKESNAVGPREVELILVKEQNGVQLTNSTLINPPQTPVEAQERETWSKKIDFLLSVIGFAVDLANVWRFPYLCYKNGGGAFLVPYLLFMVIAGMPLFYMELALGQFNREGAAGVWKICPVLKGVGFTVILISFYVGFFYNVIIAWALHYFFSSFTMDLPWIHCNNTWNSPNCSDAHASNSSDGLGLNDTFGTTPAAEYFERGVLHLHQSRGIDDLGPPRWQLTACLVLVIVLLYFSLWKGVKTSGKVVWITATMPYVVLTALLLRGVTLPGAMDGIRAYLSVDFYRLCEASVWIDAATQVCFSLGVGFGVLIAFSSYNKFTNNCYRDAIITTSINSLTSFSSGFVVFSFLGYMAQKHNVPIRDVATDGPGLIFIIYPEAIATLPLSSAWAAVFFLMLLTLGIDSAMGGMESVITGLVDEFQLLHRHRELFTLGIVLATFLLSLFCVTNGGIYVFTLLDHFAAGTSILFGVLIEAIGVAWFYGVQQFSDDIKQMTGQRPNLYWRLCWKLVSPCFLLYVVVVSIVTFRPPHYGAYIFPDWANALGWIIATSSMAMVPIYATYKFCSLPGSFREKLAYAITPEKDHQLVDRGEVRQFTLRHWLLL
Monoamine transporters; serotonin & dopamine (Rattus norvegicus), sequence (P31652 whole entry, looked up): as the sequence (P31652 whole entry) above

[7] = molecular target: T1, Sodium-dependent dopamine transporter; assay: Binding affinity for [3H]DA (Dopamine transporter) uptake by striated synaptosomes; type: subcellular, Brain
Procedure, shortened: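 Striatal synaptosomes in Krebs-Ringer-HEPES (125 mM NaCl, 4.8 mM KCl, 1.2 mM MgSO4, 25 mM HEPES, pH 7.4). After 30 min drug preincubation, [3H]DA was added at about 5 nM. Uptake lasted 5 min and ended by rapid filtration. […] Ki was derived by Cheng–Prusoff with Kd 57 nM. Values are the mean of 2–3 experiments.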

[8] = molecular target: T1, Sodium-dependent dopamine transporter; assay: as §1; remark: listed apart in the source
[9] = molecular target: T1, Sodium-dependent dopamine transporter; assay: Inhibitory activity on dopamine transporter of rat striated membranes using [3H]- mazindol.

T1 sequence (P23977 whole entry): as the sequence (P23977 whole entry, looked up) above

Structure (SMILES)	IC50 [1] [nM]	IC50 [2] [nM]	Ki [3] [nM]	Ki [4] [nM]	IC50 [5] [nM]	Uptake ratio [6]	Ki [7] [nM]	IC50 [8] [nM]	IC50 [9] [nM]
CCC[C@H]1C(c2ccccc2)C[C@H]2CCC1N2C (stereo not given in full)	7.46	23.1	12.2	86.8	95.4	12.6	6.89	–	–
Cc1ccc([C@@H]2C[C@H]3CCC([C@@H]2c2ccccc2)N3C)cc1	4.48	5.55	2.87	287	314	68.9	4.16	–	–
CN1C2CC[C@@H]1C[C@@H](c1ccccc1)[C@H]2c1ccccc1	12.6	26.6	13.8	753	823	64.3	11.7	–	–
CCCC[C@H]1C2CC[C@H](C[C@H]1c1ccc(C)cc1)N2C	10.9	21.6	11.4	51	55.8	5.1	10.1	–	–
CCC[C@H]1C2CC[C@H](C[C@H]1c1ccc(F)cc1)N2C	13.1	37.1	21.1	99.6	109	8.2	12.1	–	–
CCC[C@H]1C2CC[C@H](C[C@H]1c1ccccc1)N2C	32.6	141	74.9	389	427	12.9	30.2	–	–
CCC[C@H]1C2CC[C@H](C[C@H]1c1ccc(C)cc1)N2C	12.8	18.2	8.91	50.1	54.8	4.25	11.8	–	–
CN1C2CC[C@@H]1CC(c1ccccc1)[C@@H]2c1ccccc1 (mixture of isomers)	–	–	–	–	–	–	–	28	–
COC(=O)[C@H]1C(c2ccccc2)C[C@H]2CCC1N2C (stereo not given in full)	57.9	163	89.4	–	–	–	53.7	–	–
CCC[C@H]1C(c2ccc(C)cc2)C[C@H]2CCC1N2C (stereo not given in full)	1.19	2.97	1.57	10.3	11.3	9.35	1.1	–	–
COC(=O)[C@@H]1C2CC[C@H](C[C@@H]1c1ccc(C)cc1)N2C	7.47	–	5.76	–	–	–	6.92	–	10.5
CCCC[C@H]1C(c2ccc(C)cc2)C[C@H]2CCC1N2C (stereo not given in full)	1.42	3.43	1.82	15.1	16.5	11.5	1.31	–	–
CN1C2CC[C@@H]1C[C@@H](c1ccc(F)cc1)[C@H]2c1ccccc1	4.95	11.4	6	122	134	26.6	4.58	–	–
CN1C2CC[C@@H]1CC(c1ccccc1)[C@@H]2c1ccccc1 (stereo not given in full) [listing 1 of 2 here]	31.1	96.5	49.9	1100	1200	–	28.9	–	–
Cc1ccc(C2C[C@H]3CCC([C@H]2c2ccccc2)N3C)cc1 (stereo not given in full)	3.09	4.98	2.58	73.8	80.8	25.7	2.87	–	–
CCC[C@H]1C(c2ccc(F)cc2)C[C@H]2CCC1N2C (stereo not given in full)	2.16	10	5.28	21.7	23.7	10.9	1.99	–	–
CN1C2CC[C@@H]1CC(c1ccccc1)[C@@H]2c1ccccc1 (stereo not given in full) [listing 2 of 2 here]	–	–	–	–	–	38.1	–	–	–
